Activity calls are given as the source filed them. The rule behind the calls is not given here.

Series [1] concerns Mus musculus. Nature of the series: Antidepressant activity in KunMing mouse assessed as immobility time at 50 mg/kg, ip by forced swimming test. The format is functional. The following applies: route intraperitoneal. Summed up: (§1)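 Compounds in DMSO given i.p. to mice, n = 8 per group. Dose was 50 mg/kg, or 10, 25 and 50 mg/kg in the dose-response study. After 30 min each mouse was placed in a water-filled cylinder (water 18 cm deep, 23–25 °C). Immobility (upright floating, only slight movements) was timed over the last 4 min of 6 min. %DID = (A − B)/A × 100, where A is control immobility and B is test immobility. Mean ± SEM; ANOVA with Dunnett's test versus control.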

Series [2] relates to Mus musculus. Nature of the series: Antidepressant activity in KunMing mouse assessed as decrease in immobility time at 50 mg/kg, ip by forced swimming test relative to control. The format is functional. The following applies: route intraperitoneal. On the set-up: scale not given: the % may be the effect or the level left. Summed up:
as §1

Series [3] relates to Mus musculus. Nature of the series: Neurotoxicity in KunMing mouse assessed as motor impairment at 300 mg/kg, ip after 4 hrs by rotarod test. Format: toxicity, organism-based. On the set-up: dose 300 mg/kg, route intraperitoneal. The following applies: in vivo. The method, boiled down: (§2)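 Mice were trained on a 3.2 cm diameter rotarod turning at 10 rpm, then given compounds in DMSO i.p. at 30, 100 or 300 mg/kg. Neurotoxicity = failure to stay on the rod for at least 1 min in each trial, checked at 0.5 and 4 h. Value is the minimal dose toxic in half or more of the mice.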

Series [4] concerns Mus musculus. Nature of the series: Neurotoxicity in KunMing mouse assessed as motor impairment at 300 mg/kg, ip after 0.5 hrs by rotarod test. The following applies: in vivo. Format: toxicity, organism-based. The arrangement: dose 300 mg/kg, route intraperitoneal. The method, boiled down:
as §2
Background: The rotarod test checks motor coordination on a turning rod.

In series [5] the test system is Mus musculus. Nature of the series: Anticonvulsant activity in KunMing mouse assessed as protection against maximal electroshock-induced seizures at 300 mg/kg, ip after 0.5 hrs. The format is functional, organism-based. On the set-up: dose 300 mg/kg. Summed up: (§3)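 Mice (22 ± 2 g) given compounds in DMSO i.p. at 30, 100 and 300 mg/kg; seizures elicited by electroshock via ear stimulation. Protection = abolition of hind limb tonic extension, read at 0.5 and 4 h after injection. Value is the minimal dose active in half or more of the mice; 300 mg/kg was the top dose.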

The subject of series [6] is Mus musculus. As to the kind of experiment: Neurotoxicity in KunMing mouse at 50 mg/kg, ip. Format: toxicity, organism-based. The arrangement: dose 50 mg/kg, route intraperitoneal. The following applies: in vivo.
The test system of series [7] is Mus musculus. As to the kind of experiment: Anticonvulsant activity in ip dosed KunMing mouse assessed as protection against maximal electroshock-induced seizures after 4 hrs. The format is functional. Particulars: read-out: MED. Summed up: as §3
For orientation: Protection in the maximal electroshock model is a classic sign of anticonvulsant action.

For series [8], the system named is Mus musculus. As to the kind of experiment: Toxicity in KunMing mouse assessed as effect on grooming at 50 mg/kg, ip by open-field test. The format is organism-based. Particulars: in vivo. On the set-up: dose 50 mg/kg, route intraperitoneal. The method, boiled down:
(§4)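 Mice (22 ± 2 g) given 50 mg/kg i.p. in DMSO; tested 30 min later in an open field, placed at the centre. Counts were taken of locomotion (line crossings), rearing (standing on hind legs) and grooming. Mean ± SEM; ANOVA with Bonferroni's test versus control.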

Series [9] concerns Mus musculus. Nature of the series: Toxicity in KunMing mouse assessed as effect on rearing at 50 mg/kg, ip by open-field test. On the set-up: dose 50 mg/kg, route intraperitoneal. The following applies: in vivo. Format: organism-based. The method, boiled down:
as §4

Series [10] has as its system Mus musculus. As to the kind of experiment: Toxicity in KunMing mouse assessed as effect on locomotion at 50 mg/kg, ip by open-field test. Particulars: in vivo. The format is organism-based. The arrangement: dose 50 mg/kg, route intraperitoneal. The method, boiled down:
as §4

Series [11] has as its system Mus musculus. Nature of the series: Antidepressant activity in KunMing mouse assessed as decrease in immobility time at 25 to 50 mg/kg, ip by forced swimming test. The format is functional, organism-based. The method, boiled down:
as §1

The test system of series [12] is Mus musculus. As to the kind of experiment: Antidepressant activity in KunMing mouse assessed as decrease in immobility time at 10 mg/kg, ip by forced swimming test. Format: functional, organism-based. The arrangement: dose 10 mg/kg. Summed up:
as §1

The subject of series [13] is Mus musculus. As to the kind of experiment: Antidepressant activity in ip dosed KunMing mouse assessed as decrease in immobility time by forced swimming test. The format is functional, organism-based. The method, boiled down: as §1
Series [14] has as its system Mus musculus. Nature of the series: Antidepressant activity in KunMing mouse at 50 mg/kg, ip by tail suspension test. The format is functional, organism-based. The arrangement: dose 50 mg/kg. Summed up:
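Male KunMing mice (22 ± 2 g, n = 8 per group), dosed i.p. at 50 mg/kg from a dimethylsulfoxide solution. Each mouse was hung by the tail above the floor with adhesive tape about 1-2 cm from the tail tip. Immobility, meaning completely motionless and hanging passively, was timed over the last 6 min of a 7 min session. Read-out was mean ± SEM, compared with control by ANOVA followed by Dunnett's test.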

Turning to `O=C1CCc2cc(-n3cnnc3)ccc2N1Cc1ccccc1F`, the Time in [1] is 35.6 s. The Activity in [2] was 72.7%; in [3], “Non-toxic”; in [4] it was “Non-toxic”; in series [6], “Non-toxic”; in series [8], “Non-toxic”; in series [9] it was “Non-toxic”. For the same compound, the values for the Activity entry in [10] and in [13] were “Non-toxic” and “Dose-dependent effect”, respectively. Besides, the result in series [5] and in series [12] was inactive. Further, the minimal effective dose in series [7] stood at 300 mg/kg. Besides, the result in series [11] and in series [14] was Active.

These data come from ChEMBL document CHEMBL3124842, “Design, synthesis and evaluation of the antidepressant and anticonvulsant activities of triazole-containing quinolinones” (Eur J Med Chem, 2014).
